Activity calls are given as the source filed them. No cut-off for these calls is given here.
Columns and labels:
Acetylcholinesterase = molecular target: T1, Acetylcholinesterase (Rattus norvegicus, UniProt P37136); experiment: Inhibition of acetylcholinesterase (AChE) activity; details: read-out: I50
T1 sequence (P37136 whole entry): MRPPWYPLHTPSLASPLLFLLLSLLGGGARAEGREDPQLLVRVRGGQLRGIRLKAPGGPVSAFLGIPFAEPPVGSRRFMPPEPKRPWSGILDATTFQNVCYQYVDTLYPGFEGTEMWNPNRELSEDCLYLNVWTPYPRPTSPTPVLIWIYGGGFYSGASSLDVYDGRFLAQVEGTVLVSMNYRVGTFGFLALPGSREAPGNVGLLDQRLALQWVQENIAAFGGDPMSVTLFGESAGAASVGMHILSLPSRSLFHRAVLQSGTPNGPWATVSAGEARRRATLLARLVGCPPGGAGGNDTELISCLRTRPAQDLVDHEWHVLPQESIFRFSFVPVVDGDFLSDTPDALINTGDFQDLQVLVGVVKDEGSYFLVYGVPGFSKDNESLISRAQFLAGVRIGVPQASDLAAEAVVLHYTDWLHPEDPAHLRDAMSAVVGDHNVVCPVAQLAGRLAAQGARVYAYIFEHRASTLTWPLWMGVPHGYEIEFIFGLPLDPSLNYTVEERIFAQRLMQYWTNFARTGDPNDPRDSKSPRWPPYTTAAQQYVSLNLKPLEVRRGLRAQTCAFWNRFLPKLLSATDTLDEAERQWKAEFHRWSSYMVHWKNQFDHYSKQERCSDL

[1] = Degree of specificity expressed as the ratio of I50 of AChE to I50 of ChAT
Method in brief: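 Ratio of AChE I50 to ChAT I50. ChAT: partially purified rat brain enzyme, 3 min at 37 °C, 0.1 mM [14C]acetyl-CoA, 5 mM choline. AChE: commercial enzyme, 10 min at 37 °C, [14C]acetylcholine, 1% Triton-X. Radiometric read-out for both; inhibitors tested 10^-3–10^-8 M.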

[2] = molecular target: T2, Choline O-acetyltransferase (Rattus norvegicus, UniProt P32738); experiment: (§1) Inhibition of choline acetyltransferase (ChAT) activity; details: read-out: I50
T2 sequence (P32738 whole entry): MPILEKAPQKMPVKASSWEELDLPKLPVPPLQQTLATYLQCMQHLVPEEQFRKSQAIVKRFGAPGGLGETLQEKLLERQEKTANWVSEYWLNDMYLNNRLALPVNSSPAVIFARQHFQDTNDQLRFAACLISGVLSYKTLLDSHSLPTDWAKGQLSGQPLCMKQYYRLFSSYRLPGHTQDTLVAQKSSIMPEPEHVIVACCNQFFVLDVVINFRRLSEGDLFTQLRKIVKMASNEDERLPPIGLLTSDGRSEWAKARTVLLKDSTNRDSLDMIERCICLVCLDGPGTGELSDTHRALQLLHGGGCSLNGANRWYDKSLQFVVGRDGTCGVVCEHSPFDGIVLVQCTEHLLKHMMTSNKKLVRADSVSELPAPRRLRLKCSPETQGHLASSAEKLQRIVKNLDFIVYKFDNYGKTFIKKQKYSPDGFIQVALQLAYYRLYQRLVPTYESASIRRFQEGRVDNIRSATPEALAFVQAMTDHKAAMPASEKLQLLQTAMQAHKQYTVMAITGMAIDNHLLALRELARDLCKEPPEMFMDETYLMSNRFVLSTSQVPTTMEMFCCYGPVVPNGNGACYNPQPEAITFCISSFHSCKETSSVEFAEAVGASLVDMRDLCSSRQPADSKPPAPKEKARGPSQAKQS

[3] = molecular target: T3, Acetylcholinesterase (Rattus norvegicus) (UniProt P37136)
T3 sequence (whole entry): T1 sequence (P37136 whole entry)

[4] = molecular target: T2, Choline O-acetyltransferase; experiment: as §1; details: read-out: I50; remark: listed apart in the source
Method in brief: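 Rat brain enzyme, partially purified (through CM-Sephadex batch elution), stored -20 °C, diluted for linear kinetics. Radiolabelled product counted by scintillation. Inhibitors tested 10^-3–10^-8 M; I50 reported.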

[5] = molecular target: T4, Choline O-acetyltransferase (Rattus norvegicus) (UniProt P32738); experiment: Inhibition of choline acetyltransferase (ChAT) activity; NI is no inhibition observed up to 0.001 M
T4 sequence (whole entry): T2 sequence (P32738 whole entry)

| SMILES | IC50 (Acetylcholinesterase) | Ratio [1] | IC50 [2] | I50 [3] | IC50 [4] | I50 [5] |
| --- | --- | --- | --- | --- | --- | --- |
| Cc1c[n+](CC(N)=O)ccc1/C=C/c1cccc2ccccc12 | 45 µM | 132 | 0.34 µM |  |  |  |
| Cc1c[n+](CCN)ccc1/C=C/c1cccc2ccccc12 | 30 µM | 6 | 5 µM |  |  |  |
| CCOC(=O)C[n+]1ccc(/C=C/c2cccc3ccccc23)c(C)c1 | 10 µM | 8 | 1.2 µM |  |  |  |
| C(=C\c1cccc2ccccc12)/c1ccncc1 |  | > 26 | 38 µM | inactive |  |  |
| O=C(O)CC[n+]1ccc(/C=C/c2cccc3ccccc23)cc1 | 1000 µM | 25 | 40 µM |  |  |  |
| CCNC(=O)NC(=O)CBr |  |  |  | inactive | 250 µM |  |
| CC(=O)C[n+]1ccc(/C=C/c2cccc3ccccc23)cc1 | 31 µM | 8 | 3.7 µM |  |  |  |
| O=C(CBr)C[n+]1ccc(/C=C/c2cccc3ccccc23)cc1 | 40 µM | 4 | 10 µM |  |  |  |
| CCC[n+]1ccc(/C=C/c2cccc3ccccc23)cc1 | 17.5 µM | 92 | 0.19 µM |  |  |  |
| NC(=O)NC(=O)C[n+]1ccc(/C=C/c2cccc3ccccc23)cc1 | 140 µM | 38 | 3.7 µM |  |  |  |
| Cc1cnccc1/C=C/c1cccc2ccccc12 |  | > 25 | 40 µM | inactive |  |  |
| C[n+]1ccc(/C=C/c2cccc3ccccc23)cc1 | 30 µM | 77 | 0.39 µM |  |  |  |
| CCOC(=O)C[n+]1ccc(/C=C/c2cccc3ccccc23)cc1 | 32 µM | 32 | 1 µM |  |  |  |
| Cc1c[n+](CCO)ccc1/C=C/c1cccc2ccccc12 | 27 µM | 16 | 1.7 µM |  |  |  |
| NCCC[n+]1ccc(/C=C/c2cccc3ccccc23)cc1 | 220 µM | 42 | 5.3 µM |  |  |  |
| CCNC(=O)NC(=O)C[n+]1ccc(/C=C/c2cccc3ccccc23)cc1 | 130 µM | 33 | 3.9 µM |  |  |  |
| OCC[n+]1ccc(/C=C/c2cccc3ccccc23)cc1 | 68 µM | 40 | 1.7 µM |  |  |  |
| O=C(CO)C[n+]1ccc(/C=C/c2cccc3ccccc23)cc1 |  | > 200 | 3 µM |  |  |  |
| Cc1c[n+](CCC(=O)O)ccc1/C=C/c1cccc2ccccc12 | 750 µM | 17 | 45 µM |  |  |  |
| O=C(O)C[n+]1ccc(/C=C/c2cccc3ccccc23)cc1 |  | > 22 | 46 µM | inactive |  |  |
| CCCCCCC(C)OC(=O)CC(=O)C[n+]1ccc(/C=C/c2cccc3ccccc23)cc1 (stereo not given) | 350 µM | 7 | 50 µM |  |  |  |
| NC(=O)NC(=O)CBr |  |  |  | inactive | 130 µM |  |
| NC(=O)C[n+]1ccc(/C=C/c2cccc3ccccc23)cc1 | 80 µM | 296 | 0.27 µM |  |  |  |
| CCOC(=O)C(C(=O)OCC)[n+]1ccc(/C=C/c2cccc3ccccc23)cc1 | 500 µM | 24 | 21 µM |  |  |  |
| C[N+]1=CC=NC1/C=C/c1cccc2ccccc12 (stereo not given) | 51 µM |  |  |  |  | inactive |
| OCCC[n+]1ccc(/C=C/c2cccc3ccccc23)cc1 | 36 µM | 28 | 1.3 µM |  |  |  |
| NCC[n+]1ccc(/C=C/c2cccc3ccccc23)cc1 | 64 µM | 16 | 3.9 µM |  |  |  |
| CCCC[n+]1ccc(/C=C/c2cccc3ccccc23)cc1 | 3.9 µM | 11 | 0.37 µM |  |  |  |
